Reference: ChEMBL document CHEMBL4513216, “Probing the Open Global Health Chemical Diversity Library for Multistage-Active Starting Points for Next-Generation Antimalarials” (ACS Infect Dis, 2020)

Assay: Toxicity liver stage against HepG2, at 10uM
Format: cell-based
Parameters: test concentration 10 uM, cell line HepG2-A16-CD81EGFP
Details: human, HepG2-A16-CD81EGFP cells; read-out: INHIBITION
Outline: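 Uninfected HepG2-A16-CD81EGFP cells, 3 × 10^3 per well, 1536-well, plated on prespotted compound at 10 μM final, parasite-free screening media added to match infected plates; puromycin 10 μM positive, DMSO 0.5% negative; run in parallel with 48 h PbLuc assay at 37 °C, 5% CO2; viability by CellTiter-Glo luminescence, normalized to controls.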

Row | Structure (SMILES) | cytotoxicity at 10 µM
1 | Cc1ccc(CN(C)C(=O)NCC(=O)NC(C)(C)C)s1 | 0.136%
2 | CC1CN(CC(=O)Nc2ccncc2)CCN1c1nccs1 (stereo unspecified) | 29.5%
3 | COc1cccc(C(=O)C2CCCN(c3cc(C#N)ccn3)C2)c1 (stereo unspecified) | 1.85%
4 | O=C(C1CC1)N1CCC(C(=O)N2CCC(c3ccc(F)cc3)C2)CC1 (stereo unspecified) | -46.3%
5 | O=C(CN1CCC(c2ccccc2)C1)NCC(F)(F)F (stereo unspecified) | -5.28%
6 | CC(C)N1CCC(CNCc2c[nH]nc2C(C)(C)C)C1 (stereo unspecified) | -2.16%
7 | CC(NCCCN1CCCC1=O)c1cc(Br)ccc1O (stereo unspecified) | -1.41%
8 | CC(CC1CC1)NCCCN1CCCN(C)CC1 (stereo unspecified) | 31.7%
9 | CNC(=O)CC1CCN(Cc2nc(-c3cccc(Cl)c3)oc2C)CC1 | -9.75%
10 | c1ccc(-n2cc(CN3CCCC3Cn3cncn3)nn2)cc1 (stereo unspecified) | -0.0716%
11 | CCN(Cc1ccc(Cl)c(Cl)c1)C(=O)CCn1cncn1 | 9.87%
12 | CN1[C@@H]2CC[C@H]1CN(C(=O)c1sccc1S(N)(=O)=O)CC2 | 1.95%
13 | Cc1nc(C2(O)CCCNCC2)sc1CCOc1ccccc1 (stereo unspecified) | -28.5%
14 | CC(=O)N1CCN(C(=O)c2cnc(OC(C)C)c(Cl)c2)CC1 | -4.36%
15 | COc1ccc(-c2nc3c([nH]2)CCNC3C(=O)O)c2ccc(C)nc12 (stereo unspecified) | 0.562%
16 | CC(Cn1cccn1)NCc1cnc(N2CCCC2)nc1 (stereo unspecified) | -13%
17 | CN(CCO)Cc1nnc(C2CCN(C(=O)c3ccccc3)CC2)n1C | 1.93%
18 | Nc1ncncc1-c1noc([C@@H]2CCCN2CCCc2ccccc2)n1 | 1.58%
19 | CN1CCC(N(C)C[C@H]2CC[C@@H](Cc3cccc(CO)c3)O2)CC1 | 0.224%
20 | CO[C@H]1CN(C(=O)c2ccc3oc(C)cc3c2)CC[C@@]12CCCO2 | 0.153%
21 | O=C1NC2(CCCCC2)c2nnnn2-c2ccc(Br)cc21 | 6.83%
22 | O=C(CN1CCC(c2ccnn2CCO)CC1)NCc1cccs1 | -10.4%
23 | Cc1nc(CN2CCCC2c2c(C)nn(C)c2Cl)oc1C (stereo unspecified) | -3.33%

Row | Structure (SMILES) | cytotoxicity at 10 µM
24 | Cc1c(NC(=O)CN2CCC(Oc3cnccn3)CC2)cnn1C | -4.68%
25 | Cc1cnc(C)c(N2CCN(CC3CCCO3)CC2)n1 (stereo unspecified) | 5.82%
26 | CCC(O)CN1CCN(C(=O)Cc2nc(-c3ccco3)oc2C)CC1 (stereo unspecified) | -2.94%
27 | Cc1nc(CN2C(=O)CC[C@@H]3[C@H]2CCN3C(=O)C2CCCO2)cs1 (stereo partly specified) | -9.33%
28 | COc1ccc(S(=O)(=O)NC(=O)c2c(C)noc2C(C)C)cc1OC | -2.23%
29 | CC(=O)N1CCCN(Cc2nnc(C(C)(C)C)o2)CC1 | -4.13%
30 | Cc1nc(C(=O)N2CCN(C(C)c3ccccc3F)CC2)cs1 (stereo unspecified) | -0.462%
31 | CC(NC(=O)N1CCc2sccc2C1)c1nncn1C (stereo unspecified) | -8.6%
32 | Cc1noc(C)c1C(=O)NCc1ccc(N2CCOC(C)C2)nc1 (stereo unspecified) | -3.46%
33 | OC1CCN(c2ccnc(NCCN3CCc4ccccc4C3)n2)C1 (stereo unspecified) | -11.8%
34 | COC(=O)c1cccn1C1CCN(C(=O)c2ccc(C)cc2O)CC1 | -6.97%
35 | CN(C)C(=O)Cc1nc(CN2CCn3c(nnc3C3CC3)C2)cs1 | -9.66%
36 | O=C(N[C@@H]1CCNC[C@H]1O)c1ccc(-c2ccc(F)cc2)cc1 | -6.29%
37 | CC(O)CN1CCC(CNCc2ccc(S(C)(=O)=O)cc2)CC1 (stereo unspecified) | -21.4%
38 | Cc1nc(CN2CCO[C@@H]3CN(C(=O)CC4CC4)C[C@@H]3C2)cs1 | 5.04%
39 | Cc1nc(CCNc2ccc(-c3nc(C)c(C)c(=O)[nH]3)cn2)cs1 | 2.07%
40 | CSCc1cccc(NC(=O)N2CCC(N3CC=CC3)C2)c1 (stereo unspecified) | -1.83%
41 | CN(CC(O)C1CC1)C(=O)c1ccc(-c2nc(C3CC3)no2)cc1 (stereo unspecified) | -3.45%
42 | CC(C)C(=O)N1CC[C@H]2N(C)CC[C@@]2(C(=O)Nc2ccccc2)CC1 | -107%
43 | CN(C)c1nc(N2CCCC2)nc2c1CCN(C(=O)c1ccco1)CC2 | 14.4%
44 | COc1ccc(F)cc1S(=O)(=O)N1CCC(Oc2ccc(Cl)cn2)CC1 | 8.05%
45 | O=C(c1cccs1)N1C[C@H]2CCC[C@@]2(COCC2CCOCC2)C1 | -68.9%
46 | CN(C)[C@@H]1CCN(C(=O)c2ccsc2)[C@H]1Cc1cnn(C)c1 | -6.18%

Row | Structure (SMILES) | cytotoxicity at 10 µM
47 | O=C(Nc1ccccn1)N(CCO)Cc1ccsc1 | 2.12%
48 | O=C(CN1CCS(=O)(=O)CC1)NC1CCOc2ccccc21 (stereo unspecified) | 5.44%
49 | CCc1nc2n(n1)CC(NCc1cn(C)nc1-c1cccnc1)CC2 (stereo unspecified) | -5.95%
50 | NC(=O)c1cncc(Oc2cccc(CN3CCCC3)c2Cl)n1 | -3.47%
51 | Cc1cc(C)nc(C2CCN(C(=O)c3cnco3)C2)n1 (stereo unspecified) | -4.22%
52 | COCC(=O)N[C@H](C)c1onc(-c2ccccc2)c1C(=O)O | 0.179%
53 | Cc1ccc(O)c(C(=O)NCCS(=O)(=O)Cc2ccccc2)c1 | 4.57%
54 | CC(C)CC(c1nc(-c2cnn(C)c2)no1)N1CCCCC1=O (stereo unspecified) | -42%
55 | CCNC(=O)CN1CCN(Cc2nc3c(F)cccc3n2CC)CC1 | -11.5%
56 | COc1cccc(Nc2nc(N3CCCC3)nc3c2CNCC3)c1 | -6.41%
57 | CCc1cnc(NCCS(=O)(=O)N(C)C)nc1 | -10.2%
58 | CCn1cnnc1CNC(=O)N1CCC(CN2CCOCC2)CC1 | -7%
59 | CNS(=O)(=O)c1cccc(CNc2ccc(C#N)cn2)c1 | -4.36%
60 | CN1CCCC2(CCN(S(=O)(=O)c3c(Cl)nc4sccn34)C2)C1=O (stereo unspecified) | 12.4%
61 | O=C(CN1CCCC(O)C1)NC(=O)NCc1cccs1 (stereo unspecified) | 0.795%
62 | CCN(C(=O)NCc1ncc(C)c(OC)c1C)C(C)c1cccnc1 (stereo unspecified) | 1.84%
63 | CC(=O)NCc1noc2c1CN(Cc1cnn(C)c1)CC2 | -1.71%
64 | CC(=O)N(CCc1ccccc1)CC(=O)NC1(C#N)CC1 | 1.09%
65 | CCN(CC)C(=O)Cn1cc(C(=O)NCCCc2scnc2C)nn1 | -7.38%
66 | CCc1cnc(CNC(=O)NC2CCN(C3CCCC3)CC2)s1 | -1.06%
67 | CSc1ccc(NC(=O)Cc2cccc(O)c2)nc1 | -4.3%
68 | CC(NC1(CNC(=O)NC2CC2)CCOCC1)c1ccccc1 (stereo unspecified) | 10.2%
69 | CC(CNC(=O)c1cc(Cl)ccc1I)N1CCCC1 (stereo unspecified) | -5.28%

Row | Structure (SMILES) | cytotoxicity at 10 µM
70 | Nc1ccc(C(=O)N2CCC(Oc3cccc(C(F)(F)F)c3)CC2)cn1 | 5.3%
71 | CCS(=O)(=O)N1CCC(c2nnc(CN3CCCCC3)n2C)CC1 | -6.03%
72 | Cc1cc(C)cc(OCCCn2nc3ccccn3c2=O)c1 | 3.95%
73 | CCc1[nH]c2c(CNc3cncc(C(=O)N(C)C)n3)cc(F)cc2c1C | 3.86%
74 | COc1cccc(-c2noc3c2CN(c2nc(C)ncc2C)CC3)c1 | 45.1%
75 | O=c1cc(Cn2ccnc2)nc2n1CCCN(Cc1cccs1)C2 | 0.312%
76 | NCCn1nc(C2CCN(Cc3ccccc3)C2)c2nccnc21 (stereo unspecified) | 0.975%
77 | COCc1cccc(S(=O)(=O)N2CCSCC2)c1 | 8.19%
78 | CN(C)S(=O)(=O)N1CC[C@]2(C[C@@H](OCC3CC3)CO2)C1 | 8.88%
79 | O=C1CN(c2ccc(CNC(=O)NCc3ccoc3)cc2)CCN1 | -1.28%
80 | O=C(c1ccccc1)N1CCN(C2CCc3ccc(F)cc32)CC1 (stereo unspecified) | 11.1%
81 | Cc1ccnc(C2CCN(C(=O)c3cnn(C)c3)CC2)n1 | -4.15%
82 | CN(C)c1cc(C2CCCN(C(=O)Cn3cc(Cl)cn3)C2)ccn1 (stereo unspecified) | -23.2%
83 | CN(C)c1ncc(-c2cncnc2)c(C2CNCCO2)n1 (stereo unspecified) | 1.69%
84 | Cc1cccc(Cn2ccc(NS(C)(=O)=O)n2)c1 | -6.6%
85 | CC(C)NC(=O)CC1CC2(CCN(CC3CC3)CC2)Oc2ccccc21 (stereo unspecified) | -2.42%
86 | Cn1c(CN2CCCC2)nnc1C1CCCN(C(=O)N2CCOCC2)C1 (stereo unspecified) | -0.193%
87 | CC(=O)c1cn(CCC(=O)N[C@H](C(=O)O)C(C)C)c2ccccc12 | 8.86%
88 | COCCC(=O)N1CCC2(CN(Cc3cccc(F)c3)C2)C1 | -74%
89 | Cc1nc(-c2ccsc2)ccc1C(=O)NCCC1CCCO1 (stereo unspecified) | -9.75%
90 | Clc1ccc(C(CNCc2cccnc2)n2cccn2)cc1 (stereo unspecified) | -5.07%
91 | CCN(Cc1ccc2c(c1)OCO2)S(=O)(=O)N(C)C | -2.97%
92 | Cn1nc(C#N)c2c1CN(C(=O)c1ccsc1)CCC2 | -126%

Row | Structure (SMILES) | cytotoxicity at 10 µM
93 | NC(=O)c1cc(CC2CCCN(c3cnccn3)C2)ncn1 (stereo unspecified) | -1.15%
94 | OC[C@H]1CN(Cc2c(Cl)cncc2Cl)C[C@H]1CN1CCCC1 | -127%
95 | CC(C)C1CN(C(=O)c2ccsc2)CCS1 (stereo unspecified) | 2.46%
96 | CC(C)=CCCC(C)(O)c1cc(C(N)=O)no1 (stereo unspecified) | 3.56%
97 | COCCn1ccc(NC(=O)Nc2cccc(C#N)c2)n1 | 4%
98 | CS(=O)(=O)NCCCNC(=O)c1cccnc1O | -17.7%
99 | CCc1noc(C(C)N2CCc3c(ncn3C3CC3)C2)n1 (stereo unspecified) | 4.36%
100 | CC(C)NC(=O)N[C@H]1C[C@@H](c2nc(-c3ccncc3)no2)N(C)C1 | -2.8%
101 | COc1cccc(OC)c1-c1ccnc2cc(CC(=O)NC3CC3)nn12 | -2.67%
102 | Cc1nccn1C1CCCN(C(=O)Cc2cn3ccccc3n2)C1 (stereo unspecified) | -20.9%
103 | CC(=O)N1CCO[C@@H]2CN(C(=O)c3cc(C)oc3C)CC[C@@H]2C1 | 10.5%
104 | CS(=O)(=O)NC[C@@H]1OC[C@H]2CN(C(=O)c3ccc[nH]3)CC[C@H]21 | 0.253%
105 | CC1=CCN(C(=O)Nc2ccccc2N2CCOC2=O)CC1 | -0.724%
106 | Clc1cccc(N2CCC(NCc3ncc[nH]3)C2)c1 (stereo unspecified) | 7.41%
107 | C[C@@H]1CC[C@@H](C)N1C(=O)c1cc(COc2ccccc2)[nH]n1 | 4.82%
108 | Cc1c(C(=O)NC2(C#N)CCCC2)nnn1-c1ccccc1Cl | -6.75%
109 | CCC(=O)N1CCC2(CC1)CC(N1CCOCC1)c1cc(C)ccc12 (stereo unspecified) | -149%
110 | CC(C)c1noc(CN(Cc2ccccc2F)C2CC2)n1 | -7.96%
111 | Cc1cc(C(=O)N2CC[C@@H]3CN(S(C)(=O)=O)CCO[C@@H]3C2)c(C)o1 | 3.52%
